Test results taken from ChEMBL document CHEMBL4350961, “Discovery of Pyrrolo[3,2- d]pyrimidin-4-one Derivatives as a New Class of Potent and Cell-Active Inhibitors of P300/CBP-Associated Factor Bromodomain” (J Med Chem, 2019).
The source made the active and inactive calls. The calls are words filed in the database; no cut-off is given here.

Columns and labels:
[1] = test system: CDK18/Cyclin Y (Homo sapiens), Q07002+Q8ND76 [T166M]; assay: Inhibition of recombinant full length human cyclinY/CDK18 T166M mutant at 10 uM using YRRAAVPPSPSLS as substrate measured after 40 mins in presence of [gamma33P]ATP by scintillation counting method; type: protein-complex assay
[2] = molecular target: Vascular endothelial growth factor receptor 1 (Homo sapiens) (UniProt P17948); assay: Inhibition of recombinant human Flt1 (783 to end residues) at 10 uM using KKKSPGEYVNIEFG as substrate measured after 40 mins in presence of [gamma33P]ATP by scintillation counting method
Vascular endothelial growth factor receptor 1 (Homo sapiens), sequence (P17948 whole entry): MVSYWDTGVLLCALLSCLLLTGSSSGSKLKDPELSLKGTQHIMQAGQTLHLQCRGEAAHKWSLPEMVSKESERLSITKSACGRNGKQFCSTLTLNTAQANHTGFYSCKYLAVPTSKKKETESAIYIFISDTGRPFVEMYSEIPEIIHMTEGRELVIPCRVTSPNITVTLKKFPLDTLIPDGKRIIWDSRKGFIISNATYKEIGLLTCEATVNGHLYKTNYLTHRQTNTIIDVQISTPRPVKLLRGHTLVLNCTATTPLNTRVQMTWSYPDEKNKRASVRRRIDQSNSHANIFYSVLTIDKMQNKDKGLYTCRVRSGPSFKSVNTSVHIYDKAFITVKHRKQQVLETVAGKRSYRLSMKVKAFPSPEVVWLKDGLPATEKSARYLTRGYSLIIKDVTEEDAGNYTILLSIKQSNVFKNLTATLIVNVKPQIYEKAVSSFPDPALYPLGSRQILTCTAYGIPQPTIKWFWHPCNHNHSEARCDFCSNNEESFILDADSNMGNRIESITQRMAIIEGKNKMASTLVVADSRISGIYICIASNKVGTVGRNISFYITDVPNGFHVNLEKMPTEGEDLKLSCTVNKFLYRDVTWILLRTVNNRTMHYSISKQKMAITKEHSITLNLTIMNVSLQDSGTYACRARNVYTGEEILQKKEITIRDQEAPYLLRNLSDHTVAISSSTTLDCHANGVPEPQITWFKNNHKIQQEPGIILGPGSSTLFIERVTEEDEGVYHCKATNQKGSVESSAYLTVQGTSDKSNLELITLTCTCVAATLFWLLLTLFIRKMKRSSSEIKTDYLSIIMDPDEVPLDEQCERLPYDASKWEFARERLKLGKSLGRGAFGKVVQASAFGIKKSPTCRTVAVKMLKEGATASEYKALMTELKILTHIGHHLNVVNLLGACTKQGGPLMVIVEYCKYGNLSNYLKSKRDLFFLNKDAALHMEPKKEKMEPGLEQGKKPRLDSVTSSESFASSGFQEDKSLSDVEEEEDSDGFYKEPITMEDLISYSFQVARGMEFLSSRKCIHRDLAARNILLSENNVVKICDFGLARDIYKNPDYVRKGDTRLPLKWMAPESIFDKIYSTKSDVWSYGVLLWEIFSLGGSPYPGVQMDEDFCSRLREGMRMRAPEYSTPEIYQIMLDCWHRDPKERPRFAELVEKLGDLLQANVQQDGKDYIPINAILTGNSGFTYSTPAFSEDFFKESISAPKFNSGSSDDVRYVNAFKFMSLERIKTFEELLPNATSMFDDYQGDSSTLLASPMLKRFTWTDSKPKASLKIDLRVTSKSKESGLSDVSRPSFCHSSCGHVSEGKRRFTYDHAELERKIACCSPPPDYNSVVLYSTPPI

Mus musculus = species: Mus musculus; assay: Inhibition of recombinant mouse ARG M982V/A562 mutant (27 to end residues) at 10 uM using EAIYAAPFAKKK as substrate measured after 40 mins in presence of [gamma33P]ATP by scintillation counting method
[3] = molecular target: CDK4/Cyclin D3 (Homo sapiens) (UniProt P11802+P30281); assay: Inhibition of recombinant full-length human CDK4/cyclinD3 at 10 uM using Rb fragment as substrate measured after 40 mins in presence of [gamma33P]ATP by scintillation counting method; type: protein-complex assay
[4] = test system: Serine/threonine-protein kinase Nek4 (Homo sapiens), P51957 [P225A]; assay: Inhibition of recombinant full-length human NEK4 P225A mutant at 10 uM using myelin basic protein as substrate measured after 40 mins in presence of [gamma33P]ATP by scintillation counting method
[5] = molecular target: PAS domain-containing serine/threonine-protein kinase (Homo sapiens) (UniProt Q96RG2); assay: Inhibition of recombinant human PASK (995 to end residues) at 10 uM using KKLNRTLSFAEPG as substrate measured after 40 mins in presence of [gamma33P]ATP by scintillation counting method
[6] = molecular target: Platelet-derived growth factor receptor alpha (Homo sapiens) (UniProt P16234); assay: Inhibition of recombinant human PDGFRalpha (550 to end residues) at 10 uM using poly(Glu, Tyr) 4:1 as substrate measured after 40 mins in presence of [gamma33P]ATP by scintillation counting method
Platelet-derived growth factor receptor alpha (Homo sapiens), sequence (P16234 whole entry): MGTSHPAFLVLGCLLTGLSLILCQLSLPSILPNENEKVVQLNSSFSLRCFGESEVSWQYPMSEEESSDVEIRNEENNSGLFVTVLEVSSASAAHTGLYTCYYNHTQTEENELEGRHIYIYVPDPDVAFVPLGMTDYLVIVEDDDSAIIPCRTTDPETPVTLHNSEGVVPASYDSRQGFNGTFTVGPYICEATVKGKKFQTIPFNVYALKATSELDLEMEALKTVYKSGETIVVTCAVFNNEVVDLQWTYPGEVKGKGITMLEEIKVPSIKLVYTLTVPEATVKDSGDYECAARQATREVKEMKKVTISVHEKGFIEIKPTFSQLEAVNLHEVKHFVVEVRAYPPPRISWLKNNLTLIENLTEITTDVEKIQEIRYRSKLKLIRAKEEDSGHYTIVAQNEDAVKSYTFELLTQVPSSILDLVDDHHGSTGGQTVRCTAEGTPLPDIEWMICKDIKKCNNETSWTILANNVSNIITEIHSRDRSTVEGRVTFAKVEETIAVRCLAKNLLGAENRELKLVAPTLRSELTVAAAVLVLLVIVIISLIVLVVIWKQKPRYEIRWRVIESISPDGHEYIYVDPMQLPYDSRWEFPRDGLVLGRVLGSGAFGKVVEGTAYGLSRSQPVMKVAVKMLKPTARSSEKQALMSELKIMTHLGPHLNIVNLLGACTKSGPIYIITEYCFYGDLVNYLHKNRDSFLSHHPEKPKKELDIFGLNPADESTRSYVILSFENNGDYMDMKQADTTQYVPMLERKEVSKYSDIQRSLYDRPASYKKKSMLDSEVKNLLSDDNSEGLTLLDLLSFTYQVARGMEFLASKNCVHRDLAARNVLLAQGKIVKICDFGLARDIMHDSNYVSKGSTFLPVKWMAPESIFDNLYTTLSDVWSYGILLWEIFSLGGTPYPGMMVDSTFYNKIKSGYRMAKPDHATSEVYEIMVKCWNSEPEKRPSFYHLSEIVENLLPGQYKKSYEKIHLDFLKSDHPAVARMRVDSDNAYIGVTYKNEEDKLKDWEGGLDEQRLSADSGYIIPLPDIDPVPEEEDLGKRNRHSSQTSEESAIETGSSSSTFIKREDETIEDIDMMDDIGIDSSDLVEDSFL

Peregrin (Homo sapiens) = Peregrin (Homo sapiens) (UniProt P55201); assay: Binding affinity to human N-terminal His-tagged BRPF1 assessed as change in melting temperature at 10 uM by SYPRO orange dye-based fluorescence assay
How it was run: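 Thermal shift with His-tagged human bromodomain at 2 μM final in 10 mM HEPES pH 7.5, 500 mM NaCl. Compound at 10 μM final with 0.1% DMSO; SYPRO Orange at 1:1000. Equilibrated 3 min at 25 °C, then heated from 25 to 95 °C at 1 °C/min. Melting temperature shift taken from fluorescence; at least duplicate.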

[7] = molecular target: Serine/threonine-protein kinase pim-1 (Homo sapiens) (UniProt P11309); assay: Inhibition of recombinant full-length human Pim1 at 10 uM using KKRNRTLTV as substrate measured after 40 mins in presence of [gamma33P]ATP by scintillation counting method
Serine/threonine-protein kinase pim-1 (Homo sapiens), sequence (P11309 whole entry, looked up, the tested form may be a part): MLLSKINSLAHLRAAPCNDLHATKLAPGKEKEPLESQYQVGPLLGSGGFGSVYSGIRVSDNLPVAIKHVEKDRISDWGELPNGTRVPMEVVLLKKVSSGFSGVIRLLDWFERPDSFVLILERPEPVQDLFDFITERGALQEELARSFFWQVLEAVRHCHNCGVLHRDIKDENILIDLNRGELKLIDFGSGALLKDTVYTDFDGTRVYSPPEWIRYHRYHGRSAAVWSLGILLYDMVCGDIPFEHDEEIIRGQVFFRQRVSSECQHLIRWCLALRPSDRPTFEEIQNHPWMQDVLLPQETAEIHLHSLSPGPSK

[8] = molecular target: Bromodomain-containing protein 9 (Homo sapiens) (UniProt Q9H8M2); assay: Binding affinity to human partial length BRD9 (R130 to V259 residues) expressed in bacterial expression system at 1 uM by BROMOscan assay
How it was run: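 BROMOscan bromodomain cross-screen run by an outside service, compound at 1 µM against 32 recombinant bromodomains. Binding given as percent of control.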

[9] = molecular target: Cytoplasmic tyrosine-protein kinase BMX (Homo sapiens) (UniProt P51813); assay: Inhibition of full-length recombinant human BMX at 10 uM using poly(Glu, Tyr) 4:1 as substrate measured after 40 mins in presence of [gamma33P]ATP by scintillation counting method
How it was run: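 Kinase panel of 422 kinases screened by Eurofins KinaseProfiler at a single test-compound concentration of 10 µM.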

[10] = test system: Tyrosine-protein kinase receptor UFO (Homo sapiens), P30530 [Q764R]; assay: Inhibition of recombinant human AXL Q764R mutant (473 to end residues) at 10 uM using KKSRGDYMTMQIG as substrate measured after 40 mins in presence of [gamma33P]ATP by scintillation counting method
[11] = molecular target: ALK tyrosine kinase receptor (Homo sapiens) (UniProt Q9UM73); assay: Inhibition of recombinant human ALK (1058 to end residues) at 10 uM using KKKSPGEYVNIEF as substrate measured after 40 mins in presence of [gamma33P]ATP by scintillation counting method
[12] = molecular target: Ephrin type-A receptor 2 (Homo sapiens) (UniProt P29317); assay: Inhibition of recombinant human EphA2 (596 to 900 residues) at 10 uM using poly(Glu, Tyr) 4:1 as substrate measured after 40 mins in presence of [gamma33P]ATP by scintillation counting method
[13] = molecular target: Serine-protein kinase ATM (Homo sapiens) (UniProt Q13315); assay: Inhibition of recombinant full-length human ATM at 10 uM using GST-cMyc-p53 as substrate measured after 40 mins by ELISA
[14] = test system: Proto-oncogene tyrosine-protein kinase Src (Homo sapiens), P12931 [T341M]; assay: Inhibition of recombinant full-length human Src T341M mutant at 10 uM using GGEEEEYFELVKKKK as substrate measured after 40 mins in presence of [gamma33P]ATP by scintillation counting method
[15] = molecular target: Tyrosine-protein kinase ABL1 (Homo sapiens) (UniProt P00519); assay: Inhibition of recombinant human ABL (27 to end residues) at 10 uM using EAIYAAPFAKKK as substrate measured after 40 mins in presence of [gamma33P]ATP by scintillation counting method
Tyrosine-protein kinase ABL1 (Homo sapiens), sequence (P00519 whole entry, the tested form may be a part, canonical isoform): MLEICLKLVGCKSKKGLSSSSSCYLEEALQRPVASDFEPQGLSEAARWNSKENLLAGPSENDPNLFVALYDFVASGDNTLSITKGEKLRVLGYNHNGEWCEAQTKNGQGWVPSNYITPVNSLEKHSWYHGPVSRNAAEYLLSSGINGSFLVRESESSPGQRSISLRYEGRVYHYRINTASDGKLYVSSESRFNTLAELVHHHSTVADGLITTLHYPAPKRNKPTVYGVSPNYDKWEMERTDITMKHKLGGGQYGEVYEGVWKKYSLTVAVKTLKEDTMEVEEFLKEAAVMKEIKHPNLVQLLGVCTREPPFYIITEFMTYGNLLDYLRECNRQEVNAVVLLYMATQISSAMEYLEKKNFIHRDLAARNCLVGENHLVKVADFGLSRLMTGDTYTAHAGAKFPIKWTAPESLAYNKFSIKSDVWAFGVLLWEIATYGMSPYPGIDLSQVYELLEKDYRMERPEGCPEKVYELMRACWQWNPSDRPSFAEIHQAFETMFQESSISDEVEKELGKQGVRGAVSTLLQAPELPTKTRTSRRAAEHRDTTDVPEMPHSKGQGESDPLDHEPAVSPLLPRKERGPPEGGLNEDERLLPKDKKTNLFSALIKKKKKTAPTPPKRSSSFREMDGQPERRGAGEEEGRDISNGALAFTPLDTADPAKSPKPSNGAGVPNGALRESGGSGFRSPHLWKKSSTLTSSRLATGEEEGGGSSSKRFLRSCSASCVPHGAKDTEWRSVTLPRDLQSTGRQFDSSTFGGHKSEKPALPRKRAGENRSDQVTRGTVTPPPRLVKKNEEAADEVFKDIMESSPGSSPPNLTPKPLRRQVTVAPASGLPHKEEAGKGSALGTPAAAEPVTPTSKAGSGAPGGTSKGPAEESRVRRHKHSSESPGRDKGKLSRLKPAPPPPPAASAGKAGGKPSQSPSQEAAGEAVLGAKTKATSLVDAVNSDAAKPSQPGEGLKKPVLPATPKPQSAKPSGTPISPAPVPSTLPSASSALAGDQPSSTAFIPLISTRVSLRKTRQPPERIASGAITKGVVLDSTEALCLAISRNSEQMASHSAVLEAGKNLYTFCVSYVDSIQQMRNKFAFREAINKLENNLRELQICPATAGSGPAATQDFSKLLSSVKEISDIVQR

[16] = test system: Phosphorylase b kinase gamma catalytic chain, liver/testis isoform (Homo sapiens), P15735 [F290L]; assay: Inhibition of recombinant human PhKgamma2 F290L mutant (1 to 301 residues) at 10 uM using KKLNRTLSFAEPG as substrate measured after 40 mins in presence of [gamma33P]ATP by scintillation counting method
Phosphorylase b kinase gamma catalytic chain, liver/testis isoform (Homo sapiens), P15735 [F290L], sequence (P15735 whole entry F290L, the tested form may be a part, canonical isoform): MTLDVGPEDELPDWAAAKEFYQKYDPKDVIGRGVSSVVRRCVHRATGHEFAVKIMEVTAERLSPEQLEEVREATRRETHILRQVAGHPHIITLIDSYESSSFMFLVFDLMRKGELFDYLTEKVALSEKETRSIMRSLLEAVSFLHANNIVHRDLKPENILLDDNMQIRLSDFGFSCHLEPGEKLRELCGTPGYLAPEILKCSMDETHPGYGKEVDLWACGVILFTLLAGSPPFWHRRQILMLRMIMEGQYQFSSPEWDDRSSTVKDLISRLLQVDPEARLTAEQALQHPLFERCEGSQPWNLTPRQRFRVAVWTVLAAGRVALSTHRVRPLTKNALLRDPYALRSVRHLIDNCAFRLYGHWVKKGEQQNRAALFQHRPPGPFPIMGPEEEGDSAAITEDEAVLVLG

Homo sapiens [17] = species: Homo sapiens; assay: Inhibition of recombinant full-length human PKBalpha […] mutant at 10 uM using GRPRTSSFAEGKK as substrate measured after 40 mins in presence of [gamma33P]ATP by scintillation counting method
Homo sapiens [18] = species: Homo sapiens; assay: Inhibition of recombinant full-length human JNK2alpha2 S51N mutant at 10 uM using ATF2 as substrate measured after 40 mins in presence of [gamma33P]ATP by scintillation counting method
[19] = molecular target: Ephrin type-B receptor 1 (Homo sapiens) (UniProt P54762); assay: Inhibition of recombinant human EphB1 (564 to end residues) at 10 uM using KVEKIGEGTYGVVYK as substrate measured after 40 mins in presence of [gamma33P]ATP by scintillation counting method
[20] = molecular target: Serine/threonine-protein kinase ULK3 (Homo sapiens) (UniProt Q6PHR2); assay: Inhibition of recombinant full-length human ULK3 at 10 uM using casein as substrate measured after 40 mins in presence of [gamma33P]ATP by scintillation counting method
Serine/threonine-protein kinase ULK3 (Homo sapiens), sequence (Q6PHR2 whole entry): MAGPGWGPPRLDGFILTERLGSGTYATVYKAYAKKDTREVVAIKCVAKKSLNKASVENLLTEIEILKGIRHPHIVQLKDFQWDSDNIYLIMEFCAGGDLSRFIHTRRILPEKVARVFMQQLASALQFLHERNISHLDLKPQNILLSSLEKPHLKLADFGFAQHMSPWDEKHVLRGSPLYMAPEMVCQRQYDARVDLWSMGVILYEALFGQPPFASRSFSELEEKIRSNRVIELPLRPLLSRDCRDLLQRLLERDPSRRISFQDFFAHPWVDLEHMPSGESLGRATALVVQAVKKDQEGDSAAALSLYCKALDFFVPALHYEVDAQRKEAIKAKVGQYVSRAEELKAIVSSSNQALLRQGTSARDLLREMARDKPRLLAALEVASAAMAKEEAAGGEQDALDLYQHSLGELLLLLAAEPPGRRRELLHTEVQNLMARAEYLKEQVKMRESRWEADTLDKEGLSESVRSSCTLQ

With `CN1C[C@H](Nc2nc3cc[nH]c3c(=O)n2C)C[C@H](c2ccc3c(c2)OCCO3)C1` the inhibition [1] was “inactive”, the inhibition [2] was “inactive” and the inhibition (Mus musculus) was “inactive”. For the same compound, the inhibition [3] was “inactive”, the inhibition [4] was “inactive” and the inhibition [5] was “inactive”. The inhibition [6] was “inactive”, the ΔTm (Peregrin (Homo sapiens)) was 2.6 °C and the inhibition [7] was “inactive”. The Activity [8] was “inactive”, the inhibition [9] was “inactive” and the inhibition [10] was “inactive”. For the same compound, the inhibition [11] was “inactive”, the inhibition [12] was “inactive” and the inhibition [13] was “inactive”. The inhibition [14] was “inactive”, the inhibition [15] was “inactive” and the inhibition [16] was “inactive”. For the same compound, the inhibition (Homo sapiens [17]) was “inactive”, the inhibition (Homo sapiens [18]) was “inactive” and the inhibition [19] was “inactive”. For the same compound, the inhibition [20] was “inactive”.
